Measured values reported in ChEMBL document CHEMBL5058577, “EUbOPEN Chemogenomics Library 2 (Multiplex)” (2022).

Test system: HEK-293T
Test: Multiplex assay against HEK293T
Type: toxicity, cell-based
Conditions: human
Procedure, shortened: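 At seeding, live cells were stained with Hoechst33342, BioTracker Green Microtubule Cytoskeleton Dye, MitoTracker Red and Annexin V Alexa Fluor 680. After compound addition they were imaged on a CQ1 microscope at 37°C and 5% CO2, and CellPathfinder machine-learning gating sorted them into Hoechst high-intensity objects or normal cells, with normal cells further split into healthy, pyknosed or fragmented nuclei and pyknosed cells into mitotic or apoptotic. Tubulin, mitochondrial-mass and membrane-permeability phenotypes are given as per cents of cells with healthy nuclei.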

[1] = 12 h, 1 µM, compound concentration 1 uM, replicate 1
[2] = 12 h, 1 µM, compound concentration 1 uM, replicate 2
[3] = 12 h, 10 µM, compound concentration 10 uM, replicate 1
[4] = 12 h, 10 µM, compound concentration 10 uM, replicate 2
[5] = 24 h, 1 µM, compound concentration 1 uM, replicate 1
[6] = 24 h, 1 µM, compound concentration 1 uM, replicate 2
[7] = 24 h, 10 µM, compound concentration 10 uM, replicate 1
[8] = 24 h, 10 µM, compound concentration 10 uM, replicate 2
[9] = 48 h, 1 µM, compound concentration 1 uM, replicate 1
[10] = 48 h, 1 µM, compound concentration 1 uM, replicate 2
[11] = 48 h, 10 µM, compound concentration 10 uM, replicate 1
[12] = 48 h, 10 µM, compound concentration 10 uM, replicate 2

## CC(C)(C)c1ccc(CSc2cnn(C(C)(C)C)c(=O)c2Cl)cc1 [PYRIDABEN]
[1]
  Population Apoptotic (%): 51%
  Population Fragmented Nuclei (%): 7%
  Population Healthy Nuclei (%): 78%
  Population Hoechst High Intensity Objects (%): 12%
  Population Membrane Permeable-Phenotype (%): 0%
  Population Mitochondria Different-Phenotype (%): 51%
  Population Mitotic Cells (%): 48%
  Population Normal (%): 87%
  Population Pyknosed Nuclei (%): 14%
  Population Tubulin-Different-Phenotype (%): 34%
  Total Cell Count: 299
[2]
  Population Apoptotic (%): 28%
  Population Fragmented Nuclei (%): 6%
  Population Healthy Nuclei (%): 83%
  Population Hoechst High Intensity Objects (%): 8%
  Population Mitochondria Different-Phenotype (%): 63%
  Population Mitotic Cells (%): 71%
  Population Normal (%): 91%
  Population Pyknosed Nuclei (%): 10%
  Population Tubulin-Different-Phenotype (%): 30%
  Total Cell Count: 306
[3]
  Population Apoptotic (%): 56%
  Population Fragmented Nuclei (%): 6%
  Population Healthy Nuclei (%): 77%
  Population Hoechst High Intensity Objects (%): 11%
  Population Membrane Permeable-Phenotype (%): 0%
  Population Mitochondria Different-Phenotype (%): 75%
  Population Mitotic Cells (%): 44%
  Population Normal (%): 88%
  Population Pyknosed Nuclei (%): 15%
  Population Tubulin-Different-Phenotype (%): 55%
  Total Cell Count: 359
[4]
  Population Apoptotic (%): 62%
  Population Fragmented Nuclei (%): 8%
  Population Healthy Nuclei (%): 74%
  Population Hoechst High Intensity Objects (%): 17%
  Population Mitochondria Different-Phenotype (%): 81%
  Population Mitotic Cells (%): 37%
  Population Normal (%): 82%
  Population Pyknosed Nuclei (%): 16%
  Population Tubulin-Different-Phenotype (%): 38%
  Total Cell Count: 236
[5]
  Population Apoptotic (%): 33%
  Population Fragmented Nuclei (%): 7%
  Population Healthy Nuclei (%): 80%
  Population Hoechst High Intensity Objects (%): 9%
  Population Membrane Permeable-Phenotype (%): 0%
  Population Mitochondria Different-Phenotype (%): 37%
  Population Mitotic Cells (%): 66%
  Population Normal (%): 90%
  Population Pyknosed Nuclei (%): 11%
  Population Tubulin-Different-Phenotype (%): 27%
  Total Cell Count: 373
[6]
  Population Apoptotic (%): 35%
  Population Healthy Nuclei (%): 83%
  Population Hoechst High Intensity Objects (%): 8%
  Population Mitochondria Different-Phenotype (%): 43%
  Population Mitotic Cells (%): 64%
  Population Normal (%): 91%
  Population Pyknosed Nuclei (%): 8%
  Population Tubulin-Different-Phenotype (%): 22%
  Total Cell Count: 370
[7]
  Population Apoptotic (%): 44%
  Population Fragmented Nuclei (%): 7%
  Population Healthy Nuclei (%): 79%
  Population Hoechst High Intensity Objects (%): 10%
  Population Membrane Permeable-Phenotype (%): 0%
  Population Mitochondria Different-Phenotype (%): 68%
  Population Mitotic Cells (%): 55%
  Population Normal (%): 89%
  Population Pyknosed Nuclei (%): 12%
  Population Tubulin-Different-Phenotype (%): 52%
  Total Cell Count: 386
[8]
  Population Apoptotic (%): 46%
  Population Fragmented Nuclei (%): 8%
  Population Healthy Nuclei (%): 70%
  Population Hoechst High Intensity Objects (%): 23%
  Population Mitochondria Different-Phenotype (%): 65%
  Population Mitotic Cells (%): 53%
  Population Normal (%): 76%
  Population Pyknosed Nuclei (%): 21%
  Population Tubulin-Different-Phenotype (%): 25%
  Total Cell Count: 252
[9]
  Population Apoptotic (%): 19%
  Population Fragmented Nuclei (%): 11%
  Population Healthy Nuclei (%): 80%
  Population Hoechst High Intensity Objects (%): 5%
  Population Membrane Permeable-Phenotype (%): 0%
  Population Mitochondria Different-Phenotype (%): 25%
  Population Mitotic Cells (%): 80%
  Population Normal (%): 94%
  Population Pyknosed Nuclei (%): 7%
  Population Tubulin-Different-Phenotype (%): 14%
  Total Cell Count: 585
[10]
  Population Apoptotic (%): 30%
  Population Fragmented Nuclei (%): 9%
  Population Healthy Nuclei (%): 84%
  Population Hoechst High Intensity Objects (%): 4%
  Population Mitochondria Different-Phenotype (%): 21%
  Population Mitotic Cells (%): 69%
  Population Normal (%): 95%
  Population Pyknosed Nuclei (%): 6%
  Population Tubulin-Different-Phenotype (%): 13%
  Total Cell Count: 522
[11]
  Population Apoptotic (%): 48%
  Population Fragmented Nuclei (%): 8%
  Population Healthy Nuclei (%): 79%
  Population Hoechst High Intensity Objects (%): 11%
  Population Membrane Permeable-Phenotype (%): 0%
  Population Mitochondria Different-Phenotype (%): 59%
  Population Mitotic Cells (%): 51%
  Population Normal (%): 88%
  Population Pyknosed Nuclei (%): 12%
  Population Tubulin-Different-Phenotype (%): 43%
  Total Cell Count: 424
[12]
  Population Apoptotic (%): 64%
  Population Fragmented Nuclei (%): 13%
  Population Healthy Nuclei (%): 71%
  Population Hoechst High Intensity Objects (%): 14%
  Population Mitochondria Different-Phenotype (%): 48%
  Population Mitotic Cells (%): 35%
  Population Normal (%): 85%
  Population Pyknosed Nuclei (%): 14%
  Population Tubulin-Different-Phenotype (%): 28%
  Total Cell Count: 290
